Laboratory results published in ChEMBL document CHEMBL1122003, “Preparation and antiinflammatory activity of 2- and 4-pyridones” (J Med Chem, 1982).
Values joined by “and” are separate entries in the source; they are usually repeats but may differ in a detail not shown here. Identical values can stand only once.

Assays:
[1] = (§1) Lethal dose of compound was determined in mice by standard multidimensional observational assay; assay type: toxicity, organism-based; conditions: mouse, in vivo
Outline: (§2)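 Approximate LD50 in mice, estimated from a standard multidimensional observational assay and calculated by the Litchfield–Wilcoxon method.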

[2] = system: Rattus norvegicus; test: Percent reduction of edema was measured after oral administration at 200 mg/kg using carrageenan-induced pedal edema assay; assay type: functional
Outline: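 Rats fasted 2 h; single oral 200 mg/kg in 0.25% methylcellulose, vehicle controls. Carrageenan (1% sterile, 0.05 cm³) injected into left hind foot pad 1 h after dosing. Paw volume measured at peak swelling, 3 h, by displacement apparatus; edema from differential paw volume, expressed as % reduction vs control.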

[3] = species: Mus musculus; test: as §1; assay type: toxicity, organism-based; conditions: in vivo; outline: as §2
[4] = system: Rattus norvegicus; test: Effective dose of compound that reduce edema by at least 25% in 50% of animals; assay type: functional
Outline: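 Rats, fasted 2 h, water ad libitum; compound given orally in 0.25% methylcellulose, controls vehicle only, at several doses below the 200 mg/kg screen. Carrageenan (1% sterile, 0.05 cm³) injected into left hind foot pad 1 h later. Paw volume measured at 3 h.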

[5] = system: Rattus norvegicus; test: Effective dose of compound that reduce edema in adrenolectomized rats by at least 25% in 50% of animals; assay type: functional
Outline: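 Rats adrenalectomized several days before assay; otherwise as the intact-rat test: fasted 2 h, oral dosing in 0.25% methylcellulose at several doses, carrageenan (1%, 0.05 cm³) into left hind foot pad 1 h later, paw volume at 3 h.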

[6] = Rattus norvegicus, read-out: ED50

SMILES	LD50 [1] [mg/kg]	Reduction [2] [%]	Reduction ([2]; 200 mg/kg)	LD50 [3] [mg/kg]	ED50 [4] [mg/kg]	ED50 [4, 6] [mg/kg]	ED50 [5] [mg/kg]
COc1ccc(OC)c(NC(=O)c2c(C)n(-c3cc(OC)ccc3OC)c(C)cc2=O)c1	562	0					
Cc1cccc(NC(=O)c2c(C)n(-c3cccc(C)c3C)c(C)cc2=O)c1C	562	0					
Cc1c(Br)c(=O)c(C(=O)Nc2ccccc2)c(C)n1-c1ccccc1	562	23					
Cc1cc(=O)c(C(=O)Nc2ccc(Cl)cc2)c(C)n1-c1ccc(Cl)cc1			58% and 62%				
Cc1cc(=O)c(C(=O)Nc2ccccc2Cl)c(C)n1-c1ccccc1Cl	562		2% and 8%	562			
Cc1cc(=O)c(C(=O)Nc2ccccc2)c(C)n1-c1ccccc1	562		25% and 33%	562	>200	200	
Cc1cccc(C)c1NC(=O)c1c(C)n(-c2c(C)cccc2C)c(C)cc1=O			31% and 26%				
Cc1ccccc1NC(=O)c1c(C)n(-c2ccccc2C)c(C)cc1=O	562		17% and 49%			80	84.8
Cc1cc(C)c(NC(=O)c2c(C)n(-c3c(C)cc(C)cc3C)c(C)cc2=O)c(C)c1		53					
COc1ccccc1NC(=O)c1c(C)n(-c2ccccc2OC)c(C)cc1=O	562			300		28	200
O=C(Nc1ccccc1)c1c(-c2ccccc2)n(-c2ccccc2)c(-c2ccccc2)cc1=O	562	0					
